Screening data (PubChem)
Rows were chosen to be rich in hits. Some 2.3% of all compounds tested hit in one or more screens of this group.
SKN-1 block – inhibitors of C. elegans SKN-1. C. elegans VP596 Pgst-4::GFP/RFP ratio, acrylamide-induced, 24 h. inhibition, % at 21.8 µM. 360,000 compounds, 0.49% hits. AID 624304;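 active = interference check ratio from 0.5 to 1.5 plus GFP to RFP signal ratio inhibition reaching or exceeding a fixed threshold, cut at about 30% in these data, passing the limit was not always enough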
MPTP inh – blocks calcium-induced mitochondrial swelling; isolated mouse mitochondria, Ca2+ swelling absorbance, 30 min; inhibition, % at 10 µM; 360,000 compounds, 1.4% hits; AID 602449;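 active = inhibition of 50% or more, scaled per plate between neutral and stimulator controls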;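 also: 0% = DMSO wells given calcium and 100% = 1 mM EGTA wells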
MT1-MMP act inh – blocks activation of human MT1-MMP; P50281; HT1080 RFP-PRO-GFP cells, GFP/RFP ratio fluorescence, overnight; percent of plate control window, DMSO zero; GFP/RFP ratio change, % at 20 µM; 360,000 compounds, 0.061% hits;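 active = GFP/RFP ratio change of at least 30% with cell ATP level not reduced by more than half and red fluorescence within 50% of control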
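Test system: HT1080 RFP-PRO-GFP cells; Benchmarks: DMSO and RFP-L50D-GFP cell wells; Timing: cells overnight before dosing, compound overnight, 37 °C, 5% CO2; Compound: one 20 µM compound dose with 1% DMSO; Read-out: GFP/RFP fluorescence ratio.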
ATG4B inh – blocks human ATG4B protease cleavage of LC3 substrate | 340,000 compounds, 0.51% hits | AID 504462 | inhibition, % at 8.33 µM | ATG4B cleavage of LC3-PLA2, NBD-HPC fluorescence, 1 h; in the data active = inhibition above about 40%
Target sequence (Q9Y4P1 whole entry, looked up): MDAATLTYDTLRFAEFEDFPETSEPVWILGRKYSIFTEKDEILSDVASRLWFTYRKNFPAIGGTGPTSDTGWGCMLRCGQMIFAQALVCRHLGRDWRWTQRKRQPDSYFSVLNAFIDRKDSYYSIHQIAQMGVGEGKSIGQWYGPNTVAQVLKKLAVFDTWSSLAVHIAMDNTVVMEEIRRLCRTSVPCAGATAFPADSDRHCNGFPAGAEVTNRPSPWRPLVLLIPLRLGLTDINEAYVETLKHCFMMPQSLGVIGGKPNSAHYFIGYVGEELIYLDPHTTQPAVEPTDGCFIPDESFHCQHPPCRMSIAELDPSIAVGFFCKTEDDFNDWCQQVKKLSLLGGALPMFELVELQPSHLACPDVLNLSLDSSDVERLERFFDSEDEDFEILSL
Rh123 counter – membrane potential counter-screen of mitochondrial pore inhibitors; shares compounds with MPTP inh; isolated mitochondria, Rhodamine 123 fluorescence; inhibition, % at 10 µM; 5,000 compounds, 78% hits; AID 624504; in the data active = inhibition above about 22%;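 also: 0% = DMSO vehicle and 100% = positive control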
MPTP swell DR – dose response confirmation of mitochondrial permeability transition pore inhibitors | shares compounds with MPTP inh | isolated mitochondria swelling, absorbance | IC50, µM | 780 compounds, 58% hits; in the data active = IC50 below about 20 µM
MPTP counter DR – active in counter-screen for permeability transition pore inhibitors. shares compounds with MPTP inh. isolated mitochondria counterscreen, fluorescence read-out. IC50, µM. 780 compounds, 49% hits; in the data active = IC50 below about 80 µM
The depositor's hits bear a star; / = not tested or not shown.

SMILES | SKN-1 block | MPTP inh | MT1-MMP act inh | ATG4B inh | Rh123 counter | others
Cc1cc(C(=O)CSc2nnc(-c3cccs3)o2)c(C)n1-c1ccccc1 | 17 | 52* | -3 | 2 | 45*
O=C(COc1cccc(Cl)c1)NNC(=S)Nc1ccccc1 | -4 | 4 | 3 | 2 | /
Cc1cc(C(C)(C)C)ccc1OCCOCCN1CCCC1 | -7 | 54* | 3 | -4 | 4 | MPTP swell DR=12*;MPTP counter DR=24*
COc1ccccc1CNC(=O)c1cn(C)c2ccc(S(=O)(=O)N3CCCC3)cc2c1=O | 2 | 0 | 1 | -18 | /
Cc1ccc(C(=O)O[C@H](C(=O)O)[C@H](OC(=O)c2ccc(C)cc2)C(=O)O)cc1 | -14 | 0 | 4 | 1 | /
O=C(Nc1ccc(C(F)(F)F)cc1)c1cc(-c2cccnc2)nc2ccc(Br)cc12 | -3 | 78* | 23 | -1 | 2 | MPTP swell DR=13*;MPTP counter DR=7.1*
Cc1ccc(S(=O)(=O)CNC(=S)c2cccc(Cl)c2)cc1 | 1 | 77* | 1 | 8 | 83*
CN1CCN(C2Cc3ccccc3Sc3ccc(Cl)cc32)CC1 (stereo unspecified) | 2 | 87* | -10 | 7 | -7 | MPTP swell DR=6.8*;MPTP counter DR=45*
N=c1c(-c2nc3ccccc3[nH]2)cc(C(=O)c2ccco2)nn1-c1ccccc1 | 15 | 13 | 1 | -9 | /
COc1ccc(NS(=O)(=O)c2cc(N)ccc2N2CCOCC2)cc1 | 8 | 1 | 2 | -4 | /
COc1cccc(C(NC(C)=O)c2nc(-c3cccc(C(=O)O)c3)cs2)c1 (stereo unspecified) | 2 | -1 | -1 | / | /
O=C(Nc1ccccc1)c1nnn(Cc2ccccc2)c1NC(=O)C(F)(F)F | 3 | 89* | 3 | -5 | 84*
Cc1sc2ncnc(NCCc3ccc(S(N)(=O)=O)cc3)c2c1C | -8 | 86* | -8 | -16 | 106*
O=C(Nc1ccc(Cl)cc1)C1=Cc2ccccc2OC1 | 24 | 89* | -5 | -3 | 108*
Cc1ccc(Cl)cc1NC(=O)Cn1c(C)csc1=O | -8 | -2 | 1 | 1 | /
COC(=O)c1cc(OC)c(OC)cc1NC(=S)N1CCN(c2ccccn2)CC1 | 8 | 0 | 1 | -4 | /
CC(C)CC(=O)c1c[nH]c(C(=O)NCc2ccc(F)cc2)c1 | 11 | 2 | 3 | 5 | /
CC(C)CCN(C(=S)Nc1cccc(C(F)(F)F)c1)C(C)c1ccccn1 (stereo unspecified) | -6 | 63* | 4 | -6 | 74*
O=C(Nc1ccncc1)Nc1cccc(Cl)c1 | -7 | 57* | 1 | -1 | 95*
CC(C)N(C(=O)[C@H]1C[C@H](CC(=O)NCC23CC4CC(CC(C4)C2)C3)C(=O)N2CCc3c([nH]c4ccc(Cl)cc34)[C@]12C)C(C)C | 1 | 2 | -12 | -2 | /
Cc1ccc(SC[C@H](C)CN2CCC(NC(=O)OCc3ccccc3)CCC2=O)cc1 (stereo partly specified) | -1 | -1 | 5 | / | /
CCOC(=O)c1ccc(S(=O)(=O)Nc2ccc3cn[nH]c3c2)cc1 | -5 | 55* | 5 | -12 | 39*
Cc1ccc(C(=O)OC(C)CN2CCN(C)CC2)cc1 (stereo unspecified) | -8 | -3 | 4 | 10 | /
COc1ccc(CCNC(=O)c2cc(-c3cc(Cl)cc(Cl)c3)oc2C)cc1 | 8 | 77* | 1 | -6 | 21*
O=C(Nc1cccnc1Cl)c1cc(-c2cccc(O)c2)on1 | 15 | 81* | -2 | 1 | -7 | MPTP swell DR=>100;MPTP counter DR=>80
SMILES | SKN-1 block | MPTP inh | MT1-MMP act inh | ATG4B inh | Rh123 counter | others
COc1ccc(OC)c(NC(=O)Nc2ccc(Cl)cc2)c1 | -15 | 91* | 3 | -22 | 69*
CS(=O)(=O)c1ccc(Cl)c(NC(=O)c2cccc(-n3cnnn3)c2)c1 | 6 | -1 | 6 | -3 | /
Cc1ccc(-n2nc3c(N4CCC(C(=O)N5CCN(C)CC5)CC4)nnc(C)c3c2C)cc1 | 26 | -2 | -7 | 11 | /
CN(C)c1ccc(C=c2c3ccccc3n3c2cc(-c2ccccc2)[n+]3C)cc1 | 83 | 58* | 10 | 37 | 75*
OC(c1cccc(OCc2ccccc2)c1)c1nnc(-c2ccccc2)o1 (stereo unspecified) | -4 | 104* | 1 | 4 | 96*
O=C1NC(=O)C(=CC=Cc2ccccc2)S1 | -33 | 3 | -1 | / | /
O=C(Nc1ccccc1)Nc1sccc1-c1nc2ccccc2s1 | 23 | 26 | 4 | -7 | /
CCc1ccc(NC(=O)CSc2nc3ncc(Br)cc3[nH]2)cc1 | 2 | 54* | -2 | -3 | 88*
CCSc1ncc(Cl)c(C(=O)Nc2ccccc2Cl)n1 | 9 | 0 | 1 | -8 | /
Cc1ccc(NS(=O)(=O)c2ccc3c(c2)NC(=O)CCS3)cc1C | -3 | -2 | -9 | 1 | /
Cc1cc(SCC(=O)Nc2cccnc2Cl)nc2ccccc12 | 0 | 1 | -7 | -10 | /
O=[N+]([O-])c1cc(C(F)(F)F)cc([N+](=O)[O-])c1NCCNC(=S)Nc1ccc(Cl)c(Cl)c1 | 5 | 76* | 7 | 0 | 69*
Cc1c(NC(=O)C(C)OC(=O)c2ccc([N+](=O)[O-])s2)c(=O)n(-c2ccccc2)n1C (stereo unspecified) | 2 | 1 | 3 | -5 | /
COc1ccc(C/C(O)=C(\C#N)c2nc3ccccc3s2)cc1 | 3 | 38 | -2 | -3 | /
O=C(O)CC(NC(=O)C12CC3CC(CC(C3)C1)C2)c1ccc(OC2CCCC2)cc1 (stereo unspecified) | 13 | -1 | 0 | 0 | /
Cc1sc(NC(=O)c2ccco2)c(C(c2ccc(F)cc2)N2CCN(C)CC2)c1C (stereo unspecified) | 8 | 82* | -6 | -6 | -23
CC(OC(=O)CCc1nc2ccccc2c(=O)[nH]1)C(=O)c1ccc(C(C)(C)C)cc1 (stereo unspecified) | -1 | 96* | 0 | -17 | 86*
CCCCc1ccc(NC(=S)Nc2ccc(Cl)c(S(=O)(=O)N(C)C)c2)cc1 | -1 | 97* | 3 | -8 | 76*
O=C(Nc1cc(S(=O)(=O)Nc2ccccc2Cl)ccc1O)c1cc2c(s1)CCCC2 | 3 | 89* | 3 | -5 | 83*
CCOc1cc(CNCc2ccncc2)cc(Br)c1OCc1ccccc1F | 30 | 61* | -13 | -7 | 76*
COc1ccccc1N(C)S(=O)(=O)c1ccc(C(=O)Nc2cccc(S(=O)(=O)N3CCOCC3)c2)cc1 | 22 | 2 | -11 | -41 | /
